# From article PMC5383082 (International Journal of Nanomedicine, 2017)
# Columns and labels:
# HeLa cells [1] = assay: MTT cytotoxicity assay; assay type: cell-based
# Method in brief: (§1)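 Cells kept in folate-free medium were seeded at 5×10^3 per well and grown 24 h. They were then exposed for 2 h at 37°C to serial dilutions of 1.56–25.00 μg/mL DOX equivalent, followed by 72 h in drug-free DMEM. MTT (5 mg/mL stock) was added for 4 h, formazan was dissolved in DMSO and absorbance read at 490 nm. Five parallel experiments; mean ± SD.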
# [2] = Pharmacokinetic analysis of plasma DOX after intravenous injection; assay type: in vivo; conditions: Kunming mice, i.v. 5 mg/kg DOX, noncompartmental
# HeLa cells [3] = assay: Apoptosis assay; assay type: cell-based; conditions: 3 μg/mL DOX
# Method in brief: (§2)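 HeLa or KB cells were seeded at 4×10^5 per well, cultured 24 h, then exposed to conjugates at 3 μg/mL DOX for 24 h at 37°C. For receptor blocking, 1 mM free folate was added before the drug. Trypsinized and floating cells were pooled and stained with annexin V-FITC/PI. 20,000 cells per sample were analysed by flow cytometry, with FSC/SSC gating to exclude debris. Q2 was scored as late and Q4 as early apoptosis. Mean ± SD, three independent experiments.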
# KB cells [4] = assay: Apoptosis assay; assay type: cell-based; conditions: 3 μg/mL DOX
# Method in brief: as §2
# HeLa cells [5] = assay: Cellular uptake; assay type: cell-based
# Method in brief: (§3)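 Cells were grown 48 h in folate-free RPMI 1640, then given conjugates at 5 μg/mL DOX for 1 h at 37°C. For blocking, 1 mM free folate was added before the conjugates. For microscopy, monolayers were rinsed 3× with PBS, fixed in 4% paraformaldehyde for 15 min and imaged by fluorescence at equal exposure. For flow cytometry, 3×10^5 trypsinized cells per tube received the same treatment and were rinsed before reading.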
# [6] = Tissue distribution of DOX after intravenous injection; assay type: in vivo; conditions: mice, i.v. 5 mg/kg, compared with free DOX
# Method in brief: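 Male Kunming mice (~25 g, 6–8 weeks) received 5 mg/kg DOX equivalent intravenously. Heart, liver, spleen and kidney were collected at 30 min and 3 h. Tissue was homogenized in ethanol/HCl/water and centrifuged at 12,000 rpm for 15 min. DOX in the supernatant was measured by fluorescence spectrophotometry. n=4; mean ± SD.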
# Subcutaneous KB tumors = assay: KB xenograft tumor mouse model; assay type: in vivo, BALB/c nude mice; conditions: KB xenograft nude mice, single i.v. dose 8 mg/kg DOX
# Method in brief: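 Female BALB/c nude mice (6–8 weeks, 16–18 g) were inoculated subcutaneously in the front armpit with 2.5×10^6 KB cells. Once tumors were established, mice got a single tail-vein injection of 8 mg/kg DOX equivalent; saline served as control. Tumors were measured every 4 days, with volume = length × width² × 0.52. Body weight was recorded every 4 days and survival was followed. n=6 per group; mean ± SD.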
# KB cells [7] = assay: Cellular uptake; assay type: cell-based
# Method in brief: as §3
# KB cells [8] = assay: MTT cytotoxicity assay; assay type: cell-based
# Method in brief: as §1
# [9] = 2 h drug incubation then 72 h culture, DOX concentration, mean ± SD
substance,measurement,setting,value
folate-polyethylene glycol-immunoglobulin G-doxorubicin [FA-PEG-IgG-DOX],IC50 as fraction of that of IgG-DOX,HeLa cells [1],about 1/8
same,"antitumor activity, times higher than IgG-DOX",HeLa cells [1],at least 8 times
same,IC50,HeLa cells [1]; [9],3.22 ± 0.9 µg/mL
same,AUC(0–∞),[2],992.943 μg/mL⋅h
same,CLz,[2],0.19 mL/day/kg
same,Cmax,[2],225.275 ng/mL
same,Vz,[2],0.070 L/kg
same,proapoptotic effect after pretreatment with 1 mM folate,HeLa cells [3],significantly diminished
same,proapoptotic effect after pretreatment with 1 mM folate,KB cells [4],significantly diminished
same,fluorescence intensity (microscopy),"HeLa cells [5]; 5 μg/mL DOX, 1 h, 37°C",apparently higher than IgG-DOX
same,uptake after 1 mM folate pretreatment (microscopy),HeLa cells [5]; 1 mM folate pretreatment,could be blocked
same,DOX concentration in the heart,[6],at the same level with that following free DOX injection
same,body weight change,Subcutaneous KB tumors,minor body weight reduction
same,survival of treated mice,Subcutaneous KB tumors,prolonged the survival of treated mice compared with DOX
same,tumor growth from day 12 to day 25,Subcutaneous KB tumors,maintained a very low growth rate
same,average tumor size at day 25 after injection,Subcutaneous KB tumors; day 25,553 mm^3
same,fluorescence intensity (microscopy),"KB cells [7]; 5 μg/mL DOX, 1 h, 37°C",apparently higher than IgG-DOX
same,uptake after 1 mM folate pretreatment (microscopy),KB cells [7]; 1 mM folate pretreatment,could be blocked
same,IC50 as fraction of that of IgG-DOX,KB cells [8],about 1/12
same,"antitumor activity, times higher than IgG-DOX",KB cells [8],at least 8 times
same,IC50,KB cells [8]; [9],1.78 ± 0.4 µg/mL
